Source: ChEMBL document CHEMBL3352004, “(7-Benzyloxy-2,3-dihydro-1H-pyrrolo[1,2-a]indol-1-yl)acetic Acids as S1P1 Functional Antagonists” (ACS Med Chem Lett, 2014)
pEC50, pIC50: −log10 of the molar value. Values after ≈ are worked out from the molar mass of the structure shown. Active and inactive are the calls of the source. No cut-off for these calls is given here.

Experiments:
[1] = molecular target: T1, Sphingosine 1-phosphate receptor 1 (Homo sapiens, UniProt P21453); assay: Agonist activity at human S1P1 receptor assessed as cAMP accumulation by HTRF assay; assay type: functional
T1 sequence (P21453 whole entry): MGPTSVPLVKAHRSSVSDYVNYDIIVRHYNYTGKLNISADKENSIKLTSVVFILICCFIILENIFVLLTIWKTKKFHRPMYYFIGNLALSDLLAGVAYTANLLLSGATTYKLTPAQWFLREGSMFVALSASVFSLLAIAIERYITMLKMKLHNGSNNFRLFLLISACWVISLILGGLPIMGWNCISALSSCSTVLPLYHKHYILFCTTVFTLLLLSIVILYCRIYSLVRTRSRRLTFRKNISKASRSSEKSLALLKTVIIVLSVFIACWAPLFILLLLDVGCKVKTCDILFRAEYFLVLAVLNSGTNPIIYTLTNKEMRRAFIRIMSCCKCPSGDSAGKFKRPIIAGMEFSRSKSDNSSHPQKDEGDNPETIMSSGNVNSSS
Outline: (§1)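 S1P1 engagement measured as cyclase activity in a homogeneous time-resolved fluorescence (HTRF) assay.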

[2] = molecular target: T1, Sphingosine 1-phosphate receptor 1; assay: Agonist activity at human S1P1 receptor assessed as cAMP accumulation by HTRF assay relative to S1P; assay type: functional
[3] = molecular target: T1, Sphingosine 1-phosphate receptor 1; assay: Agonist activity at human S1P1 receptor by beta-arrestin recruitment assay
[4] = molecular target: T1, Sphingosine 1-phosphate receptor 1; assay: Agonist activity at human S1P1 receptor by beta-arrestin recruitment assay relative to S1P
[5] = molecular target: Sphingosine 1-phosphate receptor 2 (Homo sapiens, UniProt O95136); assay: Agonist activity at human S1P2 receptor by beta-arrestin recruitment assay
Sequence of Sphingosine 1-phosphate receptor 2 (O95136 whole entry): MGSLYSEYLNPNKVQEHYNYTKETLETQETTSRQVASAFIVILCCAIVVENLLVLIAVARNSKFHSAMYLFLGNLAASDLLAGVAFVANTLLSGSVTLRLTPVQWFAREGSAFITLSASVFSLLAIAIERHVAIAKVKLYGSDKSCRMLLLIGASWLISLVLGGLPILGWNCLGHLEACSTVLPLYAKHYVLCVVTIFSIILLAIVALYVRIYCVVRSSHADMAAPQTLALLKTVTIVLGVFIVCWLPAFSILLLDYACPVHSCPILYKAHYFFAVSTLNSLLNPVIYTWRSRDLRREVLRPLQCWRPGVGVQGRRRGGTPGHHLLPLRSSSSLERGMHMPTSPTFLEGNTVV

[6] = molecular target: Sphingosine 1-phosphate receptor 3 (Homo sapiens, UniProt Q99500); assay: Agonist activity at human S1P3 receptor by beta-arrestin recruitment assay
Sequence of Sphingosine 1-phosphate receptor 3 (Q99500 whole entry): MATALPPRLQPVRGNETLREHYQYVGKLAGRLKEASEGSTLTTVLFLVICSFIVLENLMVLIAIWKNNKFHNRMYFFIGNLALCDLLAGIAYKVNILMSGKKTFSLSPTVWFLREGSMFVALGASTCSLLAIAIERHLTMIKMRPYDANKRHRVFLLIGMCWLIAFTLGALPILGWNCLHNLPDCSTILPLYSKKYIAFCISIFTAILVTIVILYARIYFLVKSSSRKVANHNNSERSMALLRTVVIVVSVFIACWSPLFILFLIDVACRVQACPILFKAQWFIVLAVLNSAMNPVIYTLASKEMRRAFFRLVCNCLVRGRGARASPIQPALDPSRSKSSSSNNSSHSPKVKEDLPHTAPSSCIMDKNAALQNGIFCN

[7] = molecular target: T2, Sphingosine 1-phosphate receptor 4 (Homo sapiens, UniProt O95977); assay: Agonist activity at human S1P4 receptor by beta-arrestin recruitment assay
T2 sequence (O95977 whole entry): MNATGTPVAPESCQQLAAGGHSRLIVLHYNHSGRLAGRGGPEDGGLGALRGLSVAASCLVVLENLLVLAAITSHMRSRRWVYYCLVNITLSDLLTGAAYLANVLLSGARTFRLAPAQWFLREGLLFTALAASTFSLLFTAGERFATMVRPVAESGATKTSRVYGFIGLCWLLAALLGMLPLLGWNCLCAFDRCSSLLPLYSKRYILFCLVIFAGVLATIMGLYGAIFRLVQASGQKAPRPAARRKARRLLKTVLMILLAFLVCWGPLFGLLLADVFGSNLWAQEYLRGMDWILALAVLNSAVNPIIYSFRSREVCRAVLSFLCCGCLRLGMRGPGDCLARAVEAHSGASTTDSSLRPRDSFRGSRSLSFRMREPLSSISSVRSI

[8] = molecular target: T3, Sphingosine 1-phosphate receptor 4 (Homo sapiens) (UniProt O95977); assay: Agonist activity at human S1P4 receptor by beta-arrestin recruitment assay relative to S1P
T3 sequence (whole entry): T2 sequence (O95977 whole entry)

[9] = molecular target: T4, Sphingosine 1-phosphate receptor 5 (Homo sapiens, UniProt Q9H228); assay: Agonist activity at human S1P5 receptor by beta-arrestin recruitment assay
T4 sequence (Q9H228 whole entry): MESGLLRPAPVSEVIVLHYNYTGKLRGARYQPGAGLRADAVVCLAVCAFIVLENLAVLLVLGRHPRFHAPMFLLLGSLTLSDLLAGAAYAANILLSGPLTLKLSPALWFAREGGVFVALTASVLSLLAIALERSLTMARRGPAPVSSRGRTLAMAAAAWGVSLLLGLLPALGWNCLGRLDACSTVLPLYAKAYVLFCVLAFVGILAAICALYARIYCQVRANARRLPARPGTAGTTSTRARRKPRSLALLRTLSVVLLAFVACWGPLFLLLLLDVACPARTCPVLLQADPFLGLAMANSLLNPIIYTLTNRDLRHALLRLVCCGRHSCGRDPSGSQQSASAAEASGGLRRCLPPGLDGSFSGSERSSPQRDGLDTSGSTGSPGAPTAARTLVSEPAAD

[10] = molecular target: T4, Sphingosine 1-phosphate receptor 5; assay: Agonist activity at human S1P5 receptor by beta-arrestin recruitment assay relative to S1P
[11] = Systemic clearance in Sprague-Dawley rat at 1 mg/kg, iv; assay type: ADME, organism-based; parameters: dose 1 mg/kg, route intravenous; details: in vivo
[12] = Volume of distribution at steady state in Sprague-Dawley rat at 1 mg/kg, iv; assay type: ADME, organism-based; parameters: dose 1 mg/kg, route intravenous; details: in vivo, read-out: Vdss
[13] = Cmax in Sprague-Dawley rat at 1 mg/kg, po; assay type: ADME, organism-based; parameters: dose 1 mg/kg, route oral; details: in vivo
[14] = Tmax in Sprague-Dawley rat at 1 mg/kg, po; assay type: ADME, organism-based; parameters: dose 1 mg/kg, route oral; details: in vivo
[15] = AUC (0 to infinity) in Sprague-Dawley rat at 1 mg/kg, iv or at 1 mg/kg, po; assay type: ADME, organism-based; details: plasma
[16] = Elimination half life in Sprague-Dawley rat at 1 mg/kg, po; assay type: ADME, organism-based; parameters: dose 1 mg/kg, route oral; details: in vivo, read-out: beta t1/2 (converted)
[17] = Oral bioavailability in Sprague-Dawley rat at 1 mg/kg; assay type: ADME, organism-based; details: in vivo
[18] = Ratio of drug level in brain to plasma in Sprague-Dawley rat; assay type: ADME; details: read-out: BPR
Outline: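 Abbreviated rat CNS distribution: a single 1.0 mg/kg oral dose, with brain and plasma drug levels measured over 6 h. Brain-to-plasma ratio derived from these levels.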

Rattus norvegicus [19] = species: Rattus norvegicus; assay: Reduction in lymphocyte count in Sprague-Dawley rat; assay type: functional, organism-based
Outline: (§2)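 A PK/PD model relating plasma drug concentration to circulating lymphocyte counts was used to derive the plasma concentration that reduces lymphocytes by 50% (LL IC50, ng/mL).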

[20] = molecular target: Sphingosine 1-phosphate receptor 1 (Mus musculus, UniProt O08530); assay: Agonist activity at mouse S1P1 receptor assessed as cAMP accumulation by HTRF assay; assay type: functional; outline: as §1
[21] = molecular target: Sphingosine 1-phosphate receptor 1 (Mus musculus) (UniProt O08530); assay: Agonist activity at mouse S1P1 receptor assessed as cAMP accumulation by HTRF assay relative to S1P; assay type: functional
[22] = molecular target: Sphingosine 1-phosphate receptor 1 (Rattus norvegicus, UniProt P48303); assay: Agonist activity at rat S1P1 receptor assessed as cAMP accumulation by HTRF assay; assay type: functional; outline: as §1
[23] = molecular target: Sphingosine 1-phosphate receptor 1 (Rattus norvegicus) (UniProt P48303); assay: Agonist activity at rat S1P1 receptor assessed as cAMP accumulation by HTRF assay relative to S1P; assay type: functional
[24] = molecular target: Sphingosine-1-phosphate receptor 1 (Canis lupus familiaris, UniProt W5VNF7); assay: Agonist activity at dog S1P1 receptor assessed as cAMP accumulation by HTRF assay; assay type: functional; outline: as §1
Sequence of Sphingosine-1-phosphate receptor 1 (W5VNF7 whole entry): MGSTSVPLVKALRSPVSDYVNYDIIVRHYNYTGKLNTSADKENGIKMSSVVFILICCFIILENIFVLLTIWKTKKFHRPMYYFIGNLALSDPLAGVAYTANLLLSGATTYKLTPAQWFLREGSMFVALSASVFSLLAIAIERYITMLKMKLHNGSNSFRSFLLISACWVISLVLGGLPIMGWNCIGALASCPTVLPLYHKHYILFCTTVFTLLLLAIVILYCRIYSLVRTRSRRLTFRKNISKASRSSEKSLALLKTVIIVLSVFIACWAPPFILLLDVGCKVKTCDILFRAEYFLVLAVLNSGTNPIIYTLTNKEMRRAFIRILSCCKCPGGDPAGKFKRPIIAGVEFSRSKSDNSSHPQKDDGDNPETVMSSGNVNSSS

[25] = molecular target: Sphingosine-1-phosphate receptor 1 (Canis lupus familiaris) (UniProt W5VNF7); assay: Agonist activity at dog S1P1 receptor assessed as cAMP accumulation by HTRF assay relative to S1P; assay type: functional
Sequence of Sphingosine-1-phosphate receptor 1 (Canis lupus familiaris) (W5VNF7 as listed by the source): as the sequence (W5VNF7 whole entry) above

[26] = molecular target: Sphingosine 1-phosphate receptor 1 (Macaca mulatta, UniProt H9EUW9); assay: Agonist activity at monkey S1P1 receptor assessed as cAMP accumulation by HTRF assay; assay type: functional; outline: as §1
Sequence of Sphingosine 1-phosphate receptor 1 (Macaca mulatta, UniProt H9EUW9) (H9EUW9 whole entry): as the sequence (P21453 whole entry) above, with P3S, H12L, I37T, K41R, S189P, I241M, E365D counted along it

[27] = molecular target: Sphingosine 1-phosphate receptor 1 (Macaca mulatta) (UniProt H9EUW9); assay: Agonist activity at monkey S1P1 receptor assessed as cAMP accumulation by HTRF assay relative to S1P; assay type: functional
Sequence of Sphingosine 1-phosphate receptor 1 (Macaca mulatta) (H9EUW9 as listed by the source): as the sequence (P21453 whole entry) above, with P3S, H12L, I37T, K41R, S189P, I241M, E365D counted along it

[28] = molecular target: Voltage-gated inwardly rectifying potassium channel KCNH2 (Homo sapiens, UniProt Q12809); assay: Binding affinity to human ERG
Sequence of Voltage-gated inwardly rectifying potassium channel KCNH2 (Q12809 whole entry): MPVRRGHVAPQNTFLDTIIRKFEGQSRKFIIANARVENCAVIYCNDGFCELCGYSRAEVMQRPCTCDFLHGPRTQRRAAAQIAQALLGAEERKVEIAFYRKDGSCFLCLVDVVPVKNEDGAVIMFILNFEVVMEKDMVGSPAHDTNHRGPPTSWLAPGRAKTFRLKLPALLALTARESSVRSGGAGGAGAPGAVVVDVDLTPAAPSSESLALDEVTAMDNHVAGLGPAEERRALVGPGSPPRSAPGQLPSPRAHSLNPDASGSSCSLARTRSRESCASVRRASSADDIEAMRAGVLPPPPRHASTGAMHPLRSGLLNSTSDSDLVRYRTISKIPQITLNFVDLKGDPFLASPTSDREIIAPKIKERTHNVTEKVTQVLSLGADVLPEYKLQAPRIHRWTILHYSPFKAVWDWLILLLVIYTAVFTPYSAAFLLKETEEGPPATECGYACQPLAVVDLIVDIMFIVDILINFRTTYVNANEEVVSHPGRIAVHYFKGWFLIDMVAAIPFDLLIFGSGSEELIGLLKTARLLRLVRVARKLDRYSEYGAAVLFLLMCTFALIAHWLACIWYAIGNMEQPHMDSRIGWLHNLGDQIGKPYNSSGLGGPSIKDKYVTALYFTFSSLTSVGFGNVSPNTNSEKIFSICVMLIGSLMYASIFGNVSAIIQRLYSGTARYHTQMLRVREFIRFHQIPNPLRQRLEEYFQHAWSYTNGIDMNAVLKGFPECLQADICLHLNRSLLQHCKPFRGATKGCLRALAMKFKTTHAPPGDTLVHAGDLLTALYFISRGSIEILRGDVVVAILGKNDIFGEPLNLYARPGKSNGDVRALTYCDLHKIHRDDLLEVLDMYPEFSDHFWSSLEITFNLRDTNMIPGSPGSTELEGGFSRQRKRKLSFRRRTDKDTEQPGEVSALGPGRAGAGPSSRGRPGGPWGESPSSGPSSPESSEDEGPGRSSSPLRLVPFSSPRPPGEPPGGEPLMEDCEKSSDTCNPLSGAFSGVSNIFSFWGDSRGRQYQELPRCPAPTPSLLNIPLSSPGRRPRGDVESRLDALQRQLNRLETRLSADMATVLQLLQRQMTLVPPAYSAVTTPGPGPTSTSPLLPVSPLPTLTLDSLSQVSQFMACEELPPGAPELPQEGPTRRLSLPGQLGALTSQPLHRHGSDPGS

Rattus norvegicus [29] = species: Rattus norvegicus; assay: Toxicity in telemeterized rat assessed as effect on cardiovascular function; assay type: organism-based, Heart; details: in vivo
Cytochrome P450 2C9 = Cytochrome P450 2C9 (Homo sapiens, UniProt P11712); assay: Inhibition of CYP2C9 (unknown origin); assay type: ADME
Sequence of Cytochrome P450 2C9 (P11712 whole entry): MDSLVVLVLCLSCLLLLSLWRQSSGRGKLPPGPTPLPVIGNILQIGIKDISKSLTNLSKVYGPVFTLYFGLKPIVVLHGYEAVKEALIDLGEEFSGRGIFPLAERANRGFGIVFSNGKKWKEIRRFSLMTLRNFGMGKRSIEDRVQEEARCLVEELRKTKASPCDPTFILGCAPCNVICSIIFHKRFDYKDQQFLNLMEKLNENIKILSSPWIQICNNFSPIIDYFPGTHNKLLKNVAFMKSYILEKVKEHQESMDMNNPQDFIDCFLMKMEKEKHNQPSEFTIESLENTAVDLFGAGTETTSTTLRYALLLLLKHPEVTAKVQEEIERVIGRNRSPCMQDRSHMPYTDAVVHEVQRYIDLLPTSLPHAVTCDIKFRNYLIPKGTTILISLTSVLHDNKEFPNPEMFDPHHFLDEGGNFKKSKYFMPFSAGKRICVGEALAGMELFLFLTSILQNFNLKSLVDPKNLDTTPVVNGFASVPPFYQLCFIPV

Cytochrome P450 3A4 = Cytochrome P450 3A4 (Homo sapiens, UniProt P08684); assay: Inhibition of CYP3A4 (unknown origin); assay type: ADME
Cytochrome P450 2D6 = Cytochrome P450 2D6 (Homo sapiens, UniProt P10635); assay: Inhibition of CYP2D6 (unknown origin); assay type: ADME
Sequence of Cytochrome P450 2D6 (P10635 whole entry): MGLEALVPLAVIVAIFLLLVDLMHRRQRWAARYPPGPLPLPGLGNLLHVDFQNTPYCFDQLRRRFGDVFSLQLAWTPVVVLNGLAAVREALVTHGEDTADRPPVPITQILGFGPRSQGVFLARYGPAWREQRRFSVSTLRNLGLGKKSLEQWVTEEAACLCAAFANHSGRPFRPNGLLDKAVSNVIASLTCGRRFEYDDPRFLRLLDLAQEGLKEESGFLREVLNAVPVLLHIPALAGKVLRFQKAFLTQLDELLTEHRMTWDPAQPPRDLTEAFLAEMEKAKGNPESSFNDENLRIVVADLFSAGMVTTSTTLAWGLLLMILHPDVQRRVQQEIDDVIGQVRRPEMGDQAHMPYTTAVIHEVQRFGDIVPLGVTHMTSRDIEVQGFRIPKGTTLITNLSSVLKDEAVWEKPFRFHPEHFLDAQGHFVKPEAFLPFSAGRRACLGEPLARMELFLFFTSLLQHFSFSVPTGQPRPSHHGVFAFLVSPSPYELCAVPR

Cytochrome P450 1A2 = Cytochrome P450 1A2 (Homo sapiens, UniProt P05177); assay: Inhibition of CYP1A2 (unknown origin); assay type: ADME
Sequence of Cytochrome P450 1A2 (P05177 whole entry): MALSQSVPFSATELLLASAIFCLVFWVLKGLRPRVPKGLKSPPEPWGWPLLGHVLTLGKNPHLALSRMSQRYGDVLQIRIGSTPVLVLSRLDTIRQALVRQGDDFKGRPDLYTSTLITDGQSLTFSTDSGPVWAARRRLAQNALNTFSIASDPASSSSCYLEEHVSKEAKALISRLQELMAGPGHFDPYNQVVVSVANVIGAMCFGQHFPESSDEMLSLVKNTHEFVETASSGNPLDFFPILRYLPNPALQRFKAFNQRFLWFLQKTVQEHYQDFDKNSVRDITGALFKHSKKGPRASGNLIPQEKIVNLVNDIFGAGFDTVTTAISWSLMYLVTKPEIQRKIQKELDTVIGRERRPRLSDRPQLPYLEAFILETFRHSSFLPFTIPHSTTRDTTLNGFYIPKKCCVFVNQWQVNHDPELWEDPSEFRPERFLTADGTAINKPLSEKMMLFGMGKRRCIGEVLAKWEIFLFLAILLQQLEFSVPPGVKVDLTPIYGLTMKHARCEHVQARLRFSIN

Cytochrome P450 2C19 = Cytochrome P450 2C19 (Homo sapiens, UniProt P33261); assay: Inhibition of CYP2C19 (unknown origin); assay type: ADME
[30] = Drug level in rat plasma at 1 mg/kg, po dosed for 6 consecutive days; assay type: ADME, organism-based; parameters: dose 1 mg/kg, route oral
Outline: (§3)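 Repeat-dose rat CNS distribution: 1.0 mg/kg given on six consecutive days. Plasma, brain and CSF were sampled over the 24 h after the last dose. Average concentrations in brain and plasma gave the brain-to-plasma ratio.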

[31] = Drug level in rat brain at 1 mg/kg, po dosed for 6 consecutive days; assay type: ADME, organism-based; parameters: dose 1 mg/kg, route oral; details: read-out: Drug uptake; outline: as §3
[32] = Ratio of drug level in rat brain to plasma at 1 mg/kg, po dosed for 6 consecutive days; assay type: ADME, organism-based; parameters: dose 1 mg/kg, route oral; details: read-out: BPR; outline: as §3
[33] = Cmax rat at 1000 mg/kg, po; assay type: ADME, organism-based; parameters: dose 1000 mg/kg, route oral; details: in vivo
Mus musculus [34] = species: Mus musculus; assay: Reduction in lymphocyte count in mouse; assay type: functional, organism-based; outline: as §2
Mus musculus [35] = assay: Prevention of severity of disease in C57Bl/6 mouse experimental autoimmune encephalomyelitis model of multiple sclerosis at 1 mg/kg dosed for 24 days; assay type: functional, organism-based; parameters: dose 1 mg/kg
Outline: (§4)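 Female C57Bl/6 mice with EAE, a demyelinating autoimmune disease induced to model MS, given compound orally at 0.1, 0.3 or 1.0 mg/kg for 24 days alongside a vehicle group. Clinical scoring began on day 10: 0 healthy; 1 limp tail or hind-limb weakness; 2 limp tail plus limb weakness, or weakness of ≥2 limbs; 3 severe limb weakness or single-limb paralysis; 4 paralysis of ≥2 limbs; 5 death. Mean group score reported.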

Mus musculus [36] = assay: Reduction of disease index score in C57Bl/6 mouse experimental autoimmune encephalomyelitis model of multiple sclerosis at 0.1 to 0.3 mg/kg dosed for 24 days; assay type: functional, organism-based; outline: as §4
Mus musculus [37] = assay: Reduction of disease index score in C57Bl/6 mouse experimental autoimmune encephalomyelitis model of multiple sclerosis at 0.1 mg/kg dosed for 24 days; assay type: functional, organism-based; parameters: dose 0.1 mg/kg; outline: as §4
[38] = Activation of Inward rectifier potassium channel in human atrial myocytes; assay type: cell-based; details: Cardiac atrium
[39] = Solubility in water in crystal phase; assay type: physicochemical
[40] = Solubility in water in L-lysine adduct form; assay type: physicochemical
[41] = tested on: P2Y purinoceptor (Rattus norvegicus); assay: Binding affinity to P2Y purinoceptor (rat) by [35S]dATPalphaS competitive binding assay

With CC(C)Oc1ccc(COc2ccc3c(c2)c(Cl)c2n3CC[C@@H]2CC(=O)O)cc1C(F)(F)F as the compound, how does the pEC50 [1] read?
Its pEC50 is 10.68.

What about the Emax [2] of the same compound?
Its Emax is 99%.

And the pEC50 [3]?
Its pEC50 is 9.21.

What about the Emax [4] of the same compound?
Its Emax is 112%.

And the pEC50 [5]?
Its pEC50 is < 5.00.

And the pEC50 [6]?
Its pEC50 is < 5.00.

And the pEC50 [7]?
Its pEC50 is 7.07.

And the Emax [8]?
Its Emax is 29%.

And the pEC50 [9]?
Its pEC50 is 7.72.

And the Emax [10]?
Its Emax is 59%.

What about the clearance [11] of the same compound?
The clearance was 1.54 mL/min/kg.

And the Vd [12]?
The Vd was 0.831 L/kg.

And the Cmax [13]?
The Cmax was 584 ng/mL.

And the Tmax [14]?
Its Tmax is 4.67 h.

And the AUC(0-inf) [15]?
Its AUC(0-inf) is 6160 ng·h/mL.

What about the half-life [16] of the same compound?
The half-life was 5.09 h.

And the bioavailability [17]?
The bioavailability was 56.6%.

And the Kp [18]?
Its Kp is 0.27.

What about the IC50 (Rattus norvegicus [19]) of the same compound?
The IC50 was 0.0254 µg/mL (≈ 0.0527 µM).

And the pEC50 [20]?
The pEC50 was 10.19.

What about the Emax [21] of the same compound?
The Emax was 95%.

And the pEC50 [22]?
The pEC50 was 10.30.

And the Emax [23]?
The Emax was 81%.

What about the pEC50 [24] of the same compound?
The pEC50 was 10.31.

What about the Emax [25] of the same compound?
The Emax was 59%.

What about the pEC50 [26] of the same compound?
Its pEC50 is 10.24.

What about the Emax [27] of the same compound?
The Emax was 84%.

What about the Activity [28] of the same compound?
The Activity was “Not Active”.

What about the Activity (Rattus norvegicus [29]) of the same compound?
Its Activity is “Non-toxic”.

What about the pIC50 (Cytochrome P450 2C9) of the same compound?
Its pIC50 is < 4.30.

What about the pIC50 (Cytochrome P450 3A4) of the same compound?
Its pIC50 is < 4.30.

What about the pIC50 (Cytochrome P450 2D6) of the same compound?
The pIC50 was < 4.30.

What about the pIC50 (Cytochrome P450 1A2) of the same compound?
The pIC50 was < 4.30.

What about the pIC50 (Cytochrome P450 2C19) of the same compound?
The pIC50 was < 4.30.

What about the concentration at 6 days [30] of the same compound?
Its concentration at 6 days is 352 ng/mL.

And the concentration at 6 days [31]?
Its concentration at 6 days is 568 ng/mL.

And the Kp at 6 days [32]?
Its Kp at 6 days is 1.61.

And the Cmax [33]?
The Cmax was 72200 ng/mL.

And the IC50 (Mus musculus [34])?
The IC50 was 0.0183 µg/mL (≈ 0.038 µM).

And the Activity (Mus musculus [35])?
The Activity was “Active”.

And the Activity (Mus musculus [36])?
Its Activity is “Dose-dependent effect”.

What about the Activity (Mus musculus [37]) of the same compound?
The Activity was “inactive”.

What about the pEC50 [38] of the same compound?
Its pEC50 is 8.05.

What about the solubility [39] of the same compound?
The solubility was < 0.001 mg/mL.

And the solubility [40]?
Its solubility is > 100 mg/mL.

And the IC50 [41]?
Its IC50 is “Not Active”.
